Experimental data published in publication PMC6380921 (Environmental science & technology, 2019).

Experiments:
[1] = target: T1, recombinant human CYP2B6 (Homo sapiens, UniProt P20813); test: PCB biotransformation assay with recombinant human CYP2B6; assay type: in vitro ADME; conditions: for enantiomeric fraction (EF) of OH-PCB metabolite, CYP2B6: EF = Area E1/(Area E1 + Area E2), 50 μM PCB, 60 min, 37 °C, 10 pmol/mL P450; for metabolite as percent of ΣOH-PCBs of the parent PCB, CYP2B6: racemic PCB 50 µM, 10 pmol P450/mL, 37°C, mean ± SD
T1 sequence (P20813 1-491): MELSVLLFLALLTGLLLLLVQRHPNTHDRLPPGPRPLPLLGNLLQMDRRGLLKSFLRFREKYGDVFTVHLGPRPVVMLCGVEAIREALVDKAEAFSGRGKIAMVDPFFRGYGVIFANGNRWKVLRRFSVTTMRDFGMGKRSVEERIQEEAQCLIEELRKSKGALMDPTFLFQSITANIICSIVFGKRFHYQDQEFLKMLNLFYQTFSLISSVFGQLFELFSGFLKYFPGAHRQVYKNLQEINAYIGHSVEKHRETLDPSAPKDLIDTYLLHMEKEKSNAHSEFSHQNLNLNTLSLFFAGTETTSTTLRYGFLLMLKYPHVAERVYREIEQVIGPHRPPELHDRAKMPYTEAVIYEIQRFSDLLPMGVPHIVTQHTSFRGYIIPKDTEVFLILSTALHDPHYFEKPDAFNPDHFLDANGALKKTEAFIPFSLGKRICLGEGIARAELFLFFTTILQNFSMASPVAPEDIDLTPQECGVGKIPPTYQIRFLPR

[2] = tested on: human liver microsomes (HLMs); conditions: cited from earlier work; for enantiomeric fraction (EF) of 5-hydroxylated metabolites, HLMs: metabolism studies with HLMs; for ratio of 3–103: 5–95: 4–95: 4’−95 (relative to 4’−95 = 1), HLMs: PCB 95 with HLMs; for enantiomeric fraction (EF) of 1,2-shift products, HLMs: incubations with HLMs
[3] = target: T2, recombinant human CYP3A4 (Homo sapiens, UniProt P08684); conditions: cited from earlier work
[4] = target: recombinant human CYP2E1 (Homo sapiens, UniProt P05181); conditions: cited from earlier work
[5] = target: T3, recombinant human CYP1A2 (Homo sapiens, UniProt P05177); conditions: cited from earlier work
T3 sequence (P05177 1-516): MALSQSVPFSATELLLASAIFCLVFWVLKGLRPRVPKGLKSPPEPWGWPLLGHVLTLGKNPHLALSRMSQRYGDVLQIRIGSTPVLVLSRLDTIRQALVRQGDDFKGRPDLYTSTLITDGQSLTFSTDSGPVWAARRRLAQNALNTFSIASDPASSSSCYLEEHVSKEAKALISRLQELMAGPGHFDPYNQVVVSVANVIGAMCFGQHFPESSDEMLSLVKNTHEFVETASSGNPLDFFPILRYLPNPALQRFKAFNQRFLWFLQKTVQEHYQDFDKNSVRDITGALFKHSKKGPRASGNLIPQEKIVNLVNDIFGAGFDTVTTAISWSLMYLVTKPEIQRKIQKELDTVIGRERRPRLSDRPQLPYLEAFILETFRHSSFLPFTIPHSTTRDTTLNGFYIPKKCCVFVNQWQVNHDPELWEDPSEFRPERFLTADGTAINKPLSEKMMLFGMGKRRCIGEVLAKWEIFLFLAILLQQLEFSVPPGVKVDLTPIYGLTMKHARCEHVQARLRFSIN

[6] = target: T1, recombinant human CYP2B6; conditions: cited from earlier work
[7] = target: T2, recombinant human CYP3A4; test: PCB biotransformation assay with recombinant human CYP3A4; assay type: in vitro ADME; conditions: racemic PCB 50 µM; 10 pmol P450/mL; 37°C
Procedure, shortened: (§1)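 Human P450 co-expressed with human CYP-reductase in E. coli, 10 pmol/mL, in 0.1 M phosphate pH 7.4 with 3 mM MgCl2 and NADPH-regenerating system (~1 mM NADPH final). After 5 min preincubation, racemic PCB added (50 µM final, DMSO ≤0.5% v/v); incubated up to 60 min at 37°C; stopped with ice-cold NaOH plus heating. OH-PCBs identified as methylated derivatives by high-resolution GC/TOF-MS in 60-min extracts. Control Bactosomes; triplicates.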

[8] = target: T3, recombinant human CYP1A2; test: PCB biotransformation assay with recombinant human CYP1A2; assay type: in vitro ADME; conditions: racemic PCB 50 µM; 10 pmol P450/mL; 37°C
Procedure, shortened: as §1

[9] = target: T4, recombinant human CYP2A6 (Homo sapiens, UniProt P11509); test: PCB biotransformation assay with recombinant human CYP2A6; assay type: in vitro ADME; conditions: for ratio of 3–103: 5–95: 4–95: 4’−95 (relative to 4’−95 = 1), recombinant CYP2A6: PCB 95 incubation; for enantiomeric fraction (EF) of OH-PCB metabolite, CYP2A6: EF = Area E1/(Area E1 + Area E2), 50 μM PCB, 60 min, 37 °C, 10 pmol/mL P450; for metabolite as percent of ΣOH-PCBs of the parent PCB, CYP2A6: racemic PCB 50 µM, 10 pmol P450/mL, 37°C, mean ± SD
T4 sequence (P11509 1-494): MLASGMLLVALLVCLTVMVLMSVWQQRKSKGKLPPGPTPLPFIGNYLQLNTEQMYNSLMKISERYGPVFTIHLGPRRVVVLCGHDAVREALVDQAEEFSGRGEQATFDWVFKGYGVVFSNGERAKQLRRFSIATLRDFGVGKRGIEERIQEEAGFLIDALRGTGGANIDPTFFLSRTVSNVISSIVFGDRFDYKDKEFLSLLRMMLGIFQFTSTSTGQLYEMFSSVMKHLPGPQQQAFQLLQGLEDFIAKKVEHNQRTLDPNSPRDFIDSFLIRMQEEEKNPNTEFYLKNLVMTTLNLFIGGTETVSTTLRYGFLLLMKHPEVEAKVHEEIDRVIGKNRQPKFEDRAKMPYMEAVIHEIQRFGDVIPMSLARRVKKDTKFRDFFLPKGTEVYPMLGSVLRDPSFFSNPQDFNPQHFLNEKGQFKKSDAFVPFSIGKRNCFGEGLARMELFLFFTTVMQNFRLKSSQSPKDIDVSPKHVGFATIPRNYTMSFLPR

T2 sequence (P08684 whole entry): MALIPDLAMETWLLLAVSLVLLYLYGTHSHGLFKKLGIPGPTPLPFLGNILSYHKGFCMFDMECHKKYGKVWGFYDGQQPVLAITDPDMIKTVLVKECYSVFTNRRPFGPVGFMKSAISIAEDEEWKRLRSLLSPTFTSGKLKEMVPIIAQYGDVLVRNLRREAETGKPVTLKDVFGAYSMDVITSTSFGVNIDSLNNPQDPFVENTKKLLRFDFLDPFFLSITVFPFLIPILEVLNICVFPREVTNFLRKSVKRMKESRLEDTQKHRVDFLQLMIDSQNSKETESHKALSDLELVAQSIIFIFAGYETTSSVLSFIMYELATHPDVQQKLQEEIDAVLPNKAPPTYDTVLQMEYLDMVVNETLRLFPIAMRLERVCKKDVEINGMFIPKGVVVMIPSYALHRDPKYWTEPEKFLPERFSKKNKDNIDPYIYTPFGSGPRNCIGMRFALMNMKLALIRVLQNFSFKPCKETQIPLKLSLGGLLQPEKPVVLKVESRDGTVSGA
Sequence of recombinant human CYP2E1 (P05181 whole entry): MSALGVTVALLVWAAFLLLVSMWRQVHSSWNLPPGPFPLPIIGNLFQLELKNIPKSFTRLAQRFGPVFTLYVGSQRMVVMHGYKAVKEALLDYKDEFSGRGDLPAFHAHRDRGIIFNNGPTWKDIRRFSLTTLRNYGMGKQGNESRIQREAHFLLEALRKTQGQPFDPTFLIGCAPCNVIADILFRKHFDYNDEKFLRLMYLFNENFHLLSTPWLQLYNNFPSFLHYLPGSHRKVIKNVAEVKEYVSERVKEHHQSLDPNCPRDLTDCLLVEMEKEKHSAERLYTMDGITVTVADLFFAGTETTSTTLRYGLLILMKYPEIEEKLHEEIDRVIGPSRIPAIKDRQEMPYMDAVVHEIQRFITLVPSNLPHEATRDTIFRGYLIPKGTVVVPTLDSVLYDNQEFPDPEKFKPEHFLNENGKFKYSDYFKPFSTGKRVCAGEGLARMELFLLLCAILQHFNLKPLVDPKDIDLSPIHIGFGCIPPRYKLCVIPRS

## Oc1cc(Cl)c(Cl)c(-c2ccc(Cl)cc2Cl)c1Cl [5–91]
[1]
  enantiomeric fraction (EF) of OH-PCB metabolite, CYP2B6: 0.49
  metabolite as percent of ΣOH-PCBs of the parent PCB, CYP2B6: 98.4 ± 0.1%
[2]
  enantiomeric fraction (EF) of 5-hydroxylated metabolites, HLMs: 0.47

## Clc1ccc(Cl)c(-c2c(Cl)ccc(Cl)c2Cl)c1 [PCB 95, 2,2’,3,5’,6-pentachlorobiphenyl]
[3]
  metabolism by recombinant CYP3A4, earlier studies: did not metabolize
[4]
  oxidation by CYP2E1, earlier studies: did not observe any oxidation
[5]
  metabolism by recombinant CYP1A2, earlier studies: did not metabolize
[6]
  oxidation by CYP2B6, earlier studies: did not observe any oxidation
[7]
  OH-PCB metabolites detected in incubations with CYP3A4: no metabolites were detected
[8]
  OH-PCB metabolites detected in incubations with CYP1A2: no metabolites were detected

## Oc1cc(Cl)c(Cl)c(-c2cc(Cl)ccc2Cl)c1Cl [5–95]
[1]; PCB 95 incubation
  formation rate by CYP2B6, times lower compared to CYP2A6: 2 times
[9]
  ratio of 3–103: 5–95: 4–95: 4’−95 (relative to 4’−95 = 1), recombinant CYP2A6: 0.04
[2]
  ratio of 3–103: 5–95: 4–95: 4’−95 (relative to 4’−95 = 1), HLMs: 0.06

## Oc1cc(Cl)c(-c2c(Cl)ccc(Cl)c2Cl)c(Cl)c1Cl [4–136]
[9]
  enantiomeric fraction (EF) of OH-PCB metabolite, CYP2A6: 0.10
  metabolite as percent of ΣOH-PCBs of the parent PCB, CYP2A6: 64 ± 2%

## Clc1ccc(Cl)c(-c2c(Cl)ccc(Cl)c2Cl)c1Cl [PCB 136, 2,2’,3,3’,6,6’-hexachlorobiphenyl]
[7]
  OH-PCB metabolites detected in incubations with CYP3A4: no metabolites were detected
[8]
  OH-PCB metabolites detected in incubations with CYP1A2: no metabolites were detected

## Clc1ccc(-c2c(Cl)ccc(Cl)c2Cl)c(Cl)c1Cl [PCB 132, 2,2’,3,3’,4,6’-hexachlorobiphenyl]
[7]
  OH-PCB metabolites detected in incubations with CYP3A4: no metabolites were detected
[8]
  OH-PCB metabolites detected in incubations with CYP1A2: no metabolites were detected

## Oc1c(Cl)cc(Cl)c(-c2cc(Cl)ccc2Cl)c1Cl [3–103]
[9]
  enantiomeric fraction (EF) of OH-PCB metabolite, CYP2A6: 0.99
  ratio of 3–103: 5–95: 4–95: 4’−95 (relative to 4’−95 = 1), recombinant CYP2A6: 0.11
[2]
  ratio of 3–103: 5–95: 4–95: 4’−95 (relative to 4’−95 = 1), HLMs: 0.11

## Clc1ccc(Cl)c(-c2cc(Cl)ccc2Cl)c1 [PCB 52, 2,2’,5,5’-tetrachlorobiphenyl]
[3]
  metabolism by recombinant CYP3A4, earlier studies: did not metabolize
[4]
  oxidation by CYP2E1, earlier studies: did not observe any oxidation
[5]
  metabolism by recombinant CYP1A2, earlier studies: did not metabolize
[6]
  oxidation by CYP2B6, earlier studies: did not observe any oxidation

## Oc1cc(Cl)c(Cl)c(-c2c(Cl)ccc(Cl)c2Cl)c1Cl [5–136]
[1]
  enantiomeric fraction (EF) of OH-PCB metabolite, CYP2B6: 0.50
  metabolite as percent of ΣOH-PCBs of the parent PCB, CYP2B6: 94 ± 0.3%
[9]; PCB 136 incubation
  ratio of 5–136: 4–136 (4–136 = 1) formed with CYP2A6: 0.3
[2]; PCB 136 with HLMs
  ratio of 5–136: 4–136 (4–136 = 1), HLMs: 0.39
  ratio of 5–136: 4–136 (4–136 = 1), HLMs, earlier study: 1.3
[2]
  enantiomeric fraction (EF) of 5-hydroxylated metabolites, HLMs: 0.31

## Oc1c(Cl)cc(Cl)c(-c2ccc(Cl)cc2Cl)c1Cl [3–100]
[9]
  enantiomeric fraction (EF) of OH-PCB metabolite, CYP2A6: 0.92
  metabolite as percent of ΣOH-PCBs of the parent PCB, CYP2A6: 81 ± 2%
[2]
  enantiomeric fraction (EF) of 1,2-shift products, HLMs: 0.85

## Oc1cc(Cl)c(Cl)c(-c2ccc(Cl)c(Cl)c2Cl)c1Cl [5’−132]
[1]
  enantiomeric fraction (EF) of OH-PCB metabolite, CYP2B6: 0.32
  metabolite as percent of ΣOH-PCBs of the parent PCB, CYP2B6: 81 ± 7%
[2]
  enantiomeric fraction (EF) of 5-hydroxylated metabolites, HLMs: 0.19

## Oc1cc(Cl)c(-c2ccc(Cl)cc2Cl)c(Cl)c1Cl [4–91]
[1]
  enantiomeric fraction (EF) of OH-PCB metabolite, CYP2B6: 0.60
[9]
  enantiomeric fraction (EF) of OH-PCB metabolite, CYP2A6: 0.39

## Clc1ccc(-c2c(Cl)ccc(Cl)c2Cl)c(Cl)c1 [PCB 91, 2,2’,3,4’,6-pentachlorobiphenyl]
[7]
  OH-PCB metabolites detected in incubations with CYP3A4: no metabolites were detected
[8]
  OH-PCB metabolites detected in incubations with CYP1A2: no metabolites were detected

## Oc1c(Cl)cc(Cl)c(-c2ccc(Cl)c(Cl)c2Cl)c1Cl [3’−140]
[9]
  metabolite as percent of ΣOH-PCBs of the parent PCB, CYP2A6: 67 ± 1%
[2]
  enantiomeric fraction (EF) of 1,2-shift products, HLMs: 0.84
